Experimental data reported in ChEMBL document CHEMBL4196174, “Discovery of Indole Derivatives as Novel and Potent Dengue Virus Inhibitors” (J Med Chem, 2018).
pEC50, pIC50: −log10 of the molar value. In brackets after ≈: the same amount, converted by molar mass.

What was measured:
[1] = system: dengue virus type 2; test: Antiviral activity against Dengue virus 2 Rega infected in African green monkey Vero cells assessed as reduction in viral yield after 4 days by qRT-PCR analysis; assay type: functional, organism-based
Method in brief: (§1)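 Virus yield reduction in Vero cells (seeded 5×10^4/well). Next day infected with DENV (MOI 0.01) in assay medium (MEM, 2% FBS, 0.075% bicarbonate, 2 mM L-glutamine). After 1 h, input virus was removed and cells rinsed 3 times. Medium with 3- or 5-fold compound serial dilutions was then added. Incubation was 4 days (DENV-2, DENV-4) or 7 days (DENV-1, DENV-3). Supernatant viral RNA was measured by RT-qPCR, and EC50 obtained by logarithmic interpolation.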

[2] = (§2) Cytotoxicity against African green monkey Vero cells assessed as cell growth inhibition after 4 days by MTS/PMS method; assay type: cell-based; settings: chlorocebus sabaeus, Vero cells
Method in brief: (§3)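 Cytotoxicity run as in the yield assay, but without virus. Vero cells (5×10^4/well) were exposed to 3- or 5-fold serial dilutions in MEM with 2% FBS. Viability was read by the MTS/PMS colorimetric method. CC50 was derived by logarithmic interpolation.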

[3] = Solubility of the compound in DMSO solution at pH 7.4; assay type: physicochemical
Method in brief: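 Solubility measured at pH 7.4, starting from a DMSO solution.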

[4] = system: P-gp (MDR1); test: (§4) Apparent permeability across apical to basolateral side in MDR1 transfected pig LLC-PK1 cells in absence of P-gp inhibitor GF120918; assay type: ADME, cell-based, Sus scrofa; settings: LLC-PK1
Method in brief: (§5)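 Permeability measured in MDR1-transfected LLC-PK1 cells without the P-gp inhibitor GF120918.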

[5] = Protein binding in human plasma; assay type: ADME, cell-free; settings: for fraction unbound: read-out: PPB (converted)
[6] = Protein binding in rat plasma; assay type: ADME, cell-free; settings: for fraction unbound: read-out: PPB (converted)
[7] = Drug metabolism in human liver microsomes after 15 mins; assay type: ADME, microsome; settings: for metabolised at 0.25 h: liver microsomes, read-out: Drug metabolism; for Drug metabolism: microsomes, 0.25 h
Method in brief: (§6)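 Percentage of compound metabolized after 15 min incubation with human or rat liver microsomes.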

[8] = Drug metabolism in rat liver microsomes after 15 mins; assay type: ADME, microsome; settings: for metabolised at 0.25 h: liver microsomes, read-out: Drug metabolism; for Drug metabolism: microsomes, 0.25 h; method in brief: as §6
[9] = target: T1, Cytochrome P450 1A2 (Homo sapiens, UniProt P05177); test: Inhibition of CYP1A2 (unknown origin); assay type: ADME
T1 sequence (P05177 whole entry): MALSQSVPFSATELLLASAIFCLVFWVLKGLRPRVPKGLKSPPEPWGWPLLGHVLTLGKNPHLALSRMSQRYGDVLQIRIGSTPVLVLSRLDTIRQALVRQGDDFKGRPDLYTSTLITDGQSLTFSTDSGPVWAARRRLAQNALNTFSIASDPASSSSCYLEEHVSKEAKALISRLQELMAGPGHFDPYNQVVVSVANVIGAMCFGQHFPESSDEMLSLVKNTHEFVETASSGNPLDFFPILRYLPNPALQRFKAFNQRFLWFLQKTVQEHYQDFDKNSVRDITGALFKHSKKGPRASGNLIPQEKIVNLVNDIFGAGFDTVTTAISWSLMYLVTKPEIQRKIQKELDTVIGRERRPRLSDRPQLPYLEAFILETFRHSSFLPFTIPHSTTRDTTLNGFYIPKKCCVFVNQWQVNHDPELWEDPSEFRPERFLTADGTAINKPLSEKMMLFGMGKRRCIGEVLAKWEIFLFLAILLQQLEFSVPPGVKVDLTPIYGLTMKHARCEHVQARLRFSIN

[10] = target: Cytochrome P450 2C19 (Homo sapiens, UniProt P33261); test: Inhibition of CYP2C19 (unknown origin); assay type: ADME
[11] = target: Cytochrome P450 2C9 (Homo sapiens, UniProt P11712); test: Inhibition of CYP2C9 (unknown origin); assay type: ADME
[12] = target: Cytochrome P450 2D6 (Homo sapiens, UniProt P10635); test: Inhibition of CYP2D6 (unknown origin); assay type: ADME
[13] = target: Cytochrome P450 3A4 (Homo sapiens, UniProt P08684); test: Inhibition of CYP3A4 (unknown origin); assay type: ADME
[14] = target: Voltage-gated inwardly rectifying potassium channel KCNH2 (Homo sapiens, UniProt Q12809); test: Inhibition of human ERG
[15] = system: Salmonella typhimurium; test: Mutagenicity in Salmonella typhimurium in presence of human liver S9 fraction by Ames test; assay type: toxicity, organism-based; settings: salmonella enterica subsp. enterica serovar typhimurium
[16] = system: Salmonella typhimurium; test: Mutagenicity in Salmonella typhimurium in absence of human liver S9 fraction by Ames test; assay type: toxicity, organism-based; settings: salmonella enterica subsp. enterica serovar typhimurium
[17] = system: dengue virus type 1; test: Antiviral activity against Dengue virus 1 Djibouti D1/H/IMTSSA/98/606 infected in African green monkey Vero cells assessed as reduction in viral yield after 7 days by qRT-PCR analysis; assay type: functional, organism-based; settings: Djibouti D1/H/IMTSSA/98/606, Vero, 168 h; method in brief: as §1
[18] = system: dengue virus type 3; test: Antiviral activity against Dengue virus 3 H87 infected in African green monkey Vero cells assessed as reduction in viral yield after 7 days by qRT-PCR analysis; assay type: functional, organism-based; settings: 168 h; method in brief: as §1
[19] = system: dengue virus type 4; test: Antiviral activity against Dengue virus 4 DAKHD34460 infected in African green monkey Vero cells assessed as reduction in viral yield after 4 days by qRT-PCR analysis; assay type: functional, organism-based; settings: 96 h; method in brief: as §1
[20] = Selectivity index, ratio of CC50 for African green monkey Vero cells to EC50 for Dengue virus 2 Rega; assay type: toxicity; settings: read-out: Ratio CC50/EC50
[21] = system: dengue virus type 2; test: Antiviral activity against Dengue virus 2 Rega infected in African green monkey Vero cells assessed as log10 reduction of viral RNA replication at nontoxic dose after 4 days by qRT-PCR analysis relative to control; assay type: functional
[22] = Half life in human liver microsomes; assay type: ADME, microsome
[23] = system: Vero; test: as §2; assay type: cell-based; settings: chlorocebus sabaeus, vero, 96 h; method in brief: as §3
[24] = as §4; assay type: ADME, cell-based, Sus scrofa; settings: llc-pk1; method in brief: as §5
[25] = Clearance in rat at 2.5 mg/kg, iv; assay type: ADME, organism-based; settings: in vivo
Method in brief: (§7)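 Rat PK. Intravenous dose was 2.5 mg/kg in PEG400/water 7/3. Oral dose was 10 mg/kg in PEG400.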

[26] = Volume of distribution at steady state in rat at 2.5 mg/kg, iv; assay type: ADME, organism-based; settings: in vivo, read-out: Vdss; method in brief: as §7
[27] = Half life in rat at 2.5 mg/kg, iv; assay type: ADME, organism-based; settings: in vivo; method in brief: as §7
[28] = Cmax in rat at 10 mg/kg, po; assay type: ADME, organism-based; set-up: dose 10 mg/kg, route oral; settings: in vivo; method in brief: as §7
[29] = AUClast in rat at 10 mg/kg, po; assay type: ADME, organism-based; set-up: dose 10 mg/kg, route oral, time 0 - last; settings: in vivo; method in brief: as §7
[30] = Oral bioavailability in rat at 10 mg/kg; assay type: ADME, organism-based; settings: in vivo; method in brief: as §7

Cytochrome P450 2C9, sequence (P11712 whole entry): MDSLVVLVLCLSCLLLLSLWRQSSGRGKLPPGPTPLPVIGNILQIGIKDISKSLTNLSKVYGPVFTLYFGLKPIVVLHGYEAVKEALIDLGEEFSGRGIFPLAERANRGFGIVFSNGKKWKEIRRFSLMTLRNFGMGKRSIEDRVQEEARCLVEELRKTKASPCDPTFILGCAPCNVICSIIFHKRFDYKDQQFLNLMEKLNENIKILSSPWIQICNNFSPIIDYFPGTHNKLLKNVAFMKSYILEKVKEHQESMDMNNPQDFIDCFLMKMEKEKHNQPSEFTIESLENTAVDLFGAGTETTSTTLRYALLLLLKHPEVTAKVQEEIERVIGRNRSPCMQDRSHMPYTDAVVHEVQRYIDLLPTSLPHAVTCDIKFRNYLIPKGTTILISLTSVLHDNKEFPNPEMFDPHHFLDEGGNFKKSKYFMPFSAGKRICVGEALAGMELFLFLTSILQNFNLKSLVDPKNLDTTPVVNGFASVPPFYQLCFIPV
Voltage-gated inwardly rectifying potassium channel KCNH2, sequence (Q12809 whole entry): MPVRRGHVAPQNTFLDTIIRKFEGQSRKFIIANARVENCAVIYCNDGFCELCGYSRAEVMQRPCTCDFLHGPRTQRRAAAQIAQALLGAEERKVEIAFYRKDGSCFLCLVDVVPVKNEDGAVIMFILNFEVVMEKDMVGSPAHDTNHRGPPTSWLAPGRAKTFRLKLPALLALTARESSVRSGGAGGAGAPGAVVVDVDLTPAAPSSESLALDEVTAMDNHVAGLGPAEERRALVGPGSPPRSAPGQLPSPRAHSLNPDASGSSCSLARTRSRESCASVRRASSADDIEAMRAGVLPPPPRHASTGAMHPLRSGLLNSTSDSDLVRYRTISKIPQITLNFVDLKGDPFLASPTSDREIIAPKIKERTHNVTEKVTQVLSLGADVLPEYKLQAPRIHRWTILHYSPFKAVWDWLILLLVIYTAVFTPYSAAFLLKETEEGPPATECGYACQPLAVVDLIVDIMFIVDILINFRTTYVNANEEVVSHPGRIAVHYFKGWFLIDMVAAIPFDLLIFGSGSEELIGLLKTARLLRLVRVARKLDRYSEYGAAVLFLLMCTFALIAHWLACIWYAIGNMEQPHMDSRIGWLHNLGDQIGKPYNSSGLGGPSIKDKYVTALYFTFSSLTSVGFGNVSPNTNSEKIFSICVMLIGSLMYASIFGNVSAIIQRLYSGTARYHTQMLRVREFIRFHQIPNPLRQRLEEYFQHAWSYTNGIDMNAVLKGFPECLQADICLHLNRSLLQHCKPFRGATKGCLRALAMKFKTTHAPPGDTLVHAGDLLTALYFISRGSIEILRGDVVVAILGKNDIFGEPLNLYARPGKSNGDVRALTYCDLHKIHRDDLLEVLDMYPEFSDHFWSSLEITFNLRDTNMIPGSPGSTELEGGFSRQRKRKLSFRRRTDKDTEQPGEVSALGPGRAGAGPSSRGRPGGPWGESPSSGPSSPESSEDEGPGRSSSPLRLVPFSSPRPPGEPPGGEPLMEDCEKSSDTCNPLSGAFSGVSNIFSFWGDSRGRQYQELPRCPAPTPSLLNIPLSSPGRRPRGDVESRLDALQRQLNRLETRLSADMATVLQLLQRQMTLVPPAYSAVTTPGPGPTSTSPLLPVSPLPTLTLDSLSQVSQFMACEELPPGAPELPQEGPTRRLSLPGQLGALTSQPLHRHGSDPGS
Cytochrome P450 2C19, sequence (P33261 whole entry): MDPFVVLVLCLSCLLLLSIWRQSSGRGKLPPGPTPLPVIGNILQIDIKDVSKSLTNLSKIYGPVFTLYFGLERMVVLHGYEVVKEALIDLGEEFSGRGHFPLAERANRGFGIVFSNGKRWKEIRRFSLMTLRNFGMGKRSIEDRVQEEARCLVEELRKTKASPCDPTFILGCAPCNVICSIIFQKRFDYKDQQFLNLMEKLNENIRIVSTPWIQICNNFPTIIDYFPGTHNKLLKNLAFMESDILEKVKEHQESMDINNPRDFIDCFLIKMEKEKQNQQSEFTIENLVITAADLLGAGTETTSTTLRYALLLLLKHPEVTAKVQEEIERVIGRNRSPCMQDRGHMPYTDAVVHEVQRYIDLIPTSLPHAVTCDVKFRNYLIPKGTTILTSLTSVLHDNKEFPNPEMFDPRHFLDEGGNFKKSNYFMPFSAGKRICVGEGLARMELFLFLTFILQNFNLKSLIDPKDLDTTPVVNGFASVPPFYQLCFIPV
Cytochrome P450 3A4, sequence (P08684 whole entry): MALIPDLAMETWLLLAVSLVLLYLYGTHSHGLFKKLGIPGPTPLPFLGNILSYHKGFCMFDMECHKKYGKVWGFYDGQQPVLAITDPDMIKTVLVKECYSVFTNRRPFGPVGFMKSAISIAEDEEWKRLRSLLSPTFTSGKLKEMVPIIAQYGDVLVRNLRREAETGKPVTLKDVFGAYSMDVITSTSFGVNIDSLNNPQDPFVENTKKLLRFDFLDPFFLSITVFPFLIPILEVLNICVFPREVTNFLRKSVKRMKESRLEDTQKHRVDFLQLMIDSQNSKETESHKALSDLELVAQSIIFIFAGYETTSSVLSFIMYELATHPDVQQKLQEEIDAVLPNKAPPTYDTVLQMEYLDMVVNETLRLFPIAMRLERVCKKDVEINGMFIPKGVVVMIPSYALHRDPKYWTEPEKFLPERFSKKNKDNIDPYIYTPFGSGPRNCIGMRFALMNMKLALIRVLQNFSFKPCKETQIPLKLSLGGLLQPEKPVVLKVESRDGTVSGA
Cytochrome P450 2D6, sequence (P10635 whole entry): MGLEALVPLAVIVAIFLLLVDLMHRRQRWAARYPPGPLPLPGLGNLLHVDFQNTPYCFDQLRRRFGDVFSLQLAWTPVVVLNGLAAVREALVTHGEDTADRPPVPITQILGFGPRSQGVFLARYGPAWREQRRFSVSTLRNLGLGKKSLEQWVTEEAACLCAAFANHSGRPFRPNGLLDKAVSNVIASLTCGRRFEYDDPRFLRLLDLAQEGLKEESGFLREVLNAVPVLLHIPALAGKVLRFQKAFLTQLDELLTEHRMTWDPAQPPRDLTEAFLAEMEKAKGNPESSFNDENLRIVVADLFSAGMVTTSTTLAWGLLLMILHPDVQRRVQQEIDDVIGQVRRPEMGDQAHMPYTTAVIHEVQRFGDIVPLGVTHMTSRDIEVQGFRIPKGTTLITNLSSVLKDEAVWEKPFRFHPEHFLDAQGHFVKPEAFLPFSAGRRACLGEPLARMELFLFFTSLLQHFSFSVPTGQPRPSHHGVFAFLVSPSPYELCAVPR

Row | pEC50 ([1]; Dengue virus, Rega, Vero, 96 h) | solubility ([3]; read-out: solubility) [µM] | Papp A→B [4] [×10⁻⁶ cm/s] | fraction unbound [5] | fraction unbound [6] | metabolised at 0.25 h [7] [%] | metabolised at 0.25 h [8] [%] | pIC50 [9] | pIC50 [10] | pIC50 [11] | pIC50 [12] | pIC50 [13] | pEC50 ([1]; vero) | PPB [5] [%] | Drug metabolism [7] [%] | Compound | CC50 at 96 h [2] [µM] | pIC50 [14] | Activity [15] | Activity [16] | CC50 [23] [µM] | also measured
1 | 7.96 | 1 (≈ 0.397 µg/mL) | 5.6 | < 0.002 | < 0.004 | 19 | 99 | 5.38 | 5.49 | 5.21 | < 5.00 | < 5.00 |  |  |  | COc1cccc(NC(C(=O)c2c[nH]c3ccccc23)c2nc3ccccc3o2)c1 (configuration not stated) | 13 |  |  |  |  | 
2 | 7.44 | 42 (≈ 15 µg/mL) | 4.7 | 0.005 | 0.008 | 23 | 86 | 5.55 | 5.60 | 5.48 | 5.08 | 7.30 |  |  |  | COc1cncc(NC(C(=O)c2c[nH]c3ccccc23)c2ccccc2)c1 (configuration not stated) | 20 | 5.46 | Non-Toxic | Non-Toxic |  | 
3 | 7.11 |  |  |  |  |  |  |  |  |  |  |  |  |  |  | COc1ccc(NC(C(=O)c2c[nH]c3ccccc23)c2ccccc2)cc1OC (configuration not stated) | 29 |  | Non-Toxic | Non-Toxic |  | pEC50 [17]: 5.80; pEC50 [18]: 4.53; pEC50 [19]: 5.35; selectivity ratio [20]: 380; FC [21]: 3.8
4 | 7.02 | 23 (≈ 10.2 µg/mL) |  |  |  |  |  |  |  |  |  |  |  |  |  | COc1cc(NC(C(=O)c2c[nH]c3ccc(CCCO)cc23)c2ccccc2)cc(OC)c1 (configuration not stated) | 56 |  |  |  |  | half-life [22]: 0.633 h
5 |  |  |  |  |  |  |  | 5.62 | 5.40 | 5.32 | < 5.00 | < 5.00 | 8.15 | 99.8 | 11 | COc1cc(NC(C(=O)c2c[nH]c3ccccc23)c2ccccc2)cc(OC)c1 (racemic) |  | < 4.30 | Non-Toxic | Non-Toxic | 16 | Papp [24]: 7.5 ×10⁻⁶ cm/s; PPB [6]: 99.9%; Drug metabolism [8]: 63%
6 |  | 48 (≈ 20 µg/mL) | 1.8 | 0.01 | 0.008 |  | 21 | < 5.00 | 5.36 | 5.51 | < 5.00 | < 5.00 | 7.92 |  | 2 | COc1cc(NC(C(=O)c2c[nH]c3ccccc23)c2ccccc2)cc(OCCO)c1 (single isomer, unassigned; (+)) |  | < 4.30 |  |  | 105 | clearance [25]: 35 mL/min/kg; Vd [26]: 5.8 L/kg; half-life [27]: 2.4 h; Cmax [28]: 706 nM; AUC(0-t) [29]: 7.32 µM·h; bioavailability [30]: 64%
7 |  | 6 (≈ 2.32 µg/mL) | 7.6 |  | 0.002 | 14 |  | 5.85 | 5.64 | 5.49 | < 5.00 | < 5.00 | 9.00 | 99.7 |  | COc1cc(NC(C(=O)c2c[nH]c3ccccc23)c2ccccc2)cc(OC)c1 (single isomer, unassigned; (+)) | 13 |  |  |  |  | pEC50 [17]: 7.33; pEC50 [18]: 7.04; pEC50 [19]: 5.72; Drug metabolism [8]: 37%; clearance [25]: 67 mL/min/kg; Vd [26]: 26 L/kg; half-life [27]: 4.7 h; Cmax [28]: 88 nM; AUC(0-t) [29]: 0.422 µM·h; bioavailability [30]: 7%
8 |  |  |  |  |  |  |  | 5.19 | 5.52 | 5.52 | < 5.00 | < 5.00 | 6.46 | 99.9 | 16 | COc1cc(NC(C(=O)c2c[nH]c3ccccc23)c2ccccc2)cc(OC)c1 (stereo in doubt; 12b) |  |  |  |  | 11 | solubility [3]: 9 µM (≈ 3.48 µg/mL); Papp [24]: 7.4 ×10⁻⁶ cm/s; PPB [6]: > 99.9%; Drug metabolism [8]: 91%
